Measurements: ChEMBL document CHEMBL1156273, “Membrane permeable cyclic peptidyl inhibitors against human Peptidylprolyl Isomerase Pin1” (J Med Chem, 2010)
Activity calls are given as the source filed them. The calls are words filed in the database; no cut-off is given here. Square brackets hold non-standard residues; d marks the D form. Peptide text beside a SMILES is read from it. dalloThr(PO3H2) = C[C@@H](OP(=O)(O)O)[C@@H](N)C(=O)O; d(pT) = C[C@H](OP(=O)(O)O)[C@@H](N)C(=O)O; 2Nal = N[C@@H](Cc1ccc2ccccc2c1)C(=O)O; Pip = O=C(O)[C@@H]1CCCCN1

Experiments:
BT-474 = test: Antiproliferative activity against human BT474 cells at […] after 6 days; assay type: functional
HeLa [1] = test: Cellular uptake in human HeLa cells assessed as nuclear localization at 1 uM after 48 hrs by fluorescence microscopy; assay type: ADME, cell-based
Method in brief: (§1)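 HeLa cells in DME + 10% FBS, 1% pen/strep, 37 °C, 5% CO2, grown on cover glass. Given 0 or 1.0 μM FITC-labeled peptide (FITC on the Glu side chain via a Lys linker) for 48 h. Then PBS-washed, fixed in 3.7% paraformaldehyde, permeabilized with goat serum/Triton X-100, DAPI-stained, and imaged by fluorescence microscopy.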

HeLa [2] = test: Cellular uptake in human HeLa cells assessed as cytoplasmic localization at 1 uM after 48 hrs by fluorescence microscopy; assay type: ADME, cell-based; method in brief: as §1
[3] = target: Peptidyl-prolyl cis-trans isomerase NIMA-interacting 1 (Homo sapiens) (UniProt Q13526); test: Inhibition of Pin1 in human BT474 cells assessed as increase in SMRT level at 5 uM by Western blotting; assay type: cell-based; details: BT-474
Chain of Peptidyl-prolyl cis-trans isomerase NIMA-interacting 1 (Homo sapiens) (Q13526 whole entry): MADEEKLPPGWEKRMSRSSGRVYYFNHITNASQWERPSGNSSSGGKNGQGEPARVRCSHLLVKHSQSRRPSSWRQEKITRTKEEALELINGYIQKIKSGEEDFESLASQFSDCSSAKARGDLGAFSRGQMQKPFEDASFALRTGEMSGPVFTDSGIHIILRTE
Method in brief: (§2)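 Cells given peptide for 48 h: HeLa in DME + 10% FBS, pen/strep; BT-474 in Hybri-Care DME + 10% FBS. Vehicle control DMSO. Lysed in RIPA with protease inhibitors, equal protein (Bradford) on 8% SDS-PAGE, nitrocellulose transfer, milk block. Probed with anti-SMRT, anti-PML and anti-β-actin (loading), HRP secondary, chemiluminescent detection.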

[4] = target: Peptidyl-prolyl cis-trans isomerase NIMA-interacting 1 (Homo sapiens) (UniProt Q13526); test: Inhibition of Pin1 in human BT474 cells assessed as increase in PML level at 5 uM by Western blotting; assay type: cell-based; details: BT-474; method in brief: as §2

Row | SMILES | Drug uptake (HeLa [1]) | Drug uptake (HeLa [2]) | Activity [3] | Activity [4] | Activity (BT-474)
1 | C[C@H]1NC(=O)[C@H](CCC(N)=O)NC(=O)[C@H](CCCN)NC(=O)[C@H](Cc2ccc3ccccc3c2)NC(=O)[C@@H]2CCCCN2C(=O)[C@@H]([C@@H](C)OP(=O)(O)O)NC(=O)CNC1=O | – | – | – | – | inactive
2 | CC1NC(=O)[C@H](CCC(N)=O)NC(=O)[C@H](Cc2ccc(O)cc2)NC(=O)[C@H](Cc2ccc3ccccc3c2)NC(=O)[C@@H]2CCCCN2C(=O)[C@@H]([C@@H](C)OP(=O)(O)O)NC(=O)CN(C)C1=O (stereo in doubt) | – | – | – | – | inactive
3 | C[C@@H](OP(=O)(O)O)[C@H]1NC(=O)[C@@H](CCCNC(=N)N)NC(=O)[C@@H](CCCNC(=N)N)NC(=O)[C@H](CCC(N)=O)NC(=O)[C@H](CCCNC(=N)N)NC(=O)[C@H](Cc2ccc3ccccc3c2)NC(=O)[C@@H]2CCCCN2C1=O | Active | Active | – | – | –
4 | C[C@H](O)[C@H]1NC(=O)[C@H](CCCNC(=N)N)NC(=O)[C@H](CCCNC(=N)N)NC(=O)[C@H](CCCNC(=N)N)NC(=O)[C@H](CCC(N)=O)NC(=O)[C@H](CCCNC(=N)N)NC(=O)[C@H](CCCNC(=N)N)NC(=O)[C@H](Cc2ccc3ccccc3c2)NC(=O)[C@@H]2CCCCN2C1=O (cyclo([2Nal]RRQRRR[dT][Pip])) | Active | Active | – | – | –
5 | C[C@H](O)[C@H]1NC(=O)[C@@H](CCCNC(=N)N)NC(=O)[C@@H](CCCNC(=N)N)NC(=O)[C@H](CCC(N)=O)NC(=O)[C@H](CCCNC(=N)N)NC(=O)[C@H](Cc2ccc3ccccc3c2)NC(=O)[C@@H]2CCCCN2C1=O | Active | Active | – | – | –

Further lines, with some results ahead:

Row | Drug uptake (HeLa [1]) | Drug uptake (HeLa [2]) | Activity [3] | Activity [4] | SMILES | Activity (BT-474)
6 | Active | Active | – | – | C[C@H](O)[C@H]1NC(=O)[C@@H](CCCNC(=N)N)NC(=O)[C@@H](CCCNC(=N)N)NC(=O)[C@H](CCC(N)=O)NC(=O)[C@@H](CCCNC(=N)N)NC(=O)[C@@H](CCCNC(=N)N)NC(=O)[C@@H](CCCNC(=N)N)NC(=O)[C@H](CCCNC(=N)N)NC(=O)[C@H](Cc2ccc3ccccc3c2)NC(=O)[C@@H]2CCCCN2C1=O (cyclo([dR][dR][dT][Pip][2Nal]R[dR][dR][dR]Q)) | –
7 | Active | Active | Active | Active | C[C@@H](OP(=O)(O)O)[C@H]1NC(=O)[C@H](CCCNC(=N)N)NC(=O)[C@H](CCCNC(=N)N)NC(=O)[C@H](CCCNC(=N)N)NC(=O)[C@H](CCC(N)=O)NC(=O)[C@H](CCCNC(=N)N)NC(=O)[C@H](CCCNC(=N)N)NC(=O)[C@H](Cc2ccc3ccccc3c2)NC(=O)[C@@H]2CCCCN2C1=O (cyclo([2Nal]RRQRRR[dalloThr(PO3H2)][Pip])) | –
8 | Active | Active | – | – | C[C@H](OP(=O)(O)O)[C@H]1NC(=O)[C@@H](CCCNC(=N)N)NC(=O)[C@@H](CCCNC(=N)N)NC(=O)[C@H](CCC(N)=O)NC(=O)[C@@H](CCCNC(=N)N)NC(=O)[C@@H](CCCNC(=N)N)NC(=O)[C@@H](CCCNC(=N)N)NC(=O)[C@H](CCCNC(=N)N)NC(=O)[C@H](Cc2ccc3ccccc3c2)NC(=O)[C@@H]2CCCCN2C1=O (cyclo([dR][dR][d(pT)][Pip][2Nal]R[dR][dR][dR]Q)) | –
